Active and inactive are the calls of the source. The calls are words filed in the database; no cut-off is given here.
Experiments:
Rattus norvegicus [1] = assay: Antihyperalgesic effects in Sprague-Dawley rat CCI model assessed as duration of paw withdrawal at 100 mg/kg, ip after 1.5 hrs; format: functional; conditions: route intraperitoneal
Mus musculus [2] = assay: Anticonvulsant activity in Swiss Albino mouse at 300 mg/kg, ip after 0.5 hr by scPTZ test; format: functional, organism-based; set-up: dose 300 mg/kg
Method in brief: (§1)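 Mice (Swiss, 20-25 g) given i.p. doses of 30, 100 and 300 mg/kg under ADD program protocols, three per group, examined at 0.5 and 4 h in MES, scPTZ, scSTY or scPIC seizure tests. Value is the minimum dose protecting half or more of the mice.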

Mus musculus [3] = assay: Neurotoxicity in Swiss Albino mouse at 300 mg/kg, ip after 0.5 hr by rotarod test; format: functional, organism-based; set-up: dose 300 mg/kg
Method in brief: (§2)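 Swiss mice (20-25 g) are trained on an accelerating rotorod (10 rpm, 3.2 cm rod), then injected i.p. at 30, 100 or 300 mg/kg, with three per group. Neurotoxicity means failure to keep equilibrium for at least 1 min in each of three trials, checked at 0.5 and 4 h. The value reported is the minimum dose affecting half or more of the mice.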

Rattus norvegicus [4] = assay: Antihyperalgesic effects in Sprague-Dawley rat SNL model assessed as duration of paw withdrawal at 100 mg/kg, ip after 2 hrs, ip; format: functional; conditions: route intraperitoneal
Method in brief: (§3)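 L5 SNL rats (n = 4), dosed 100 mg/kg i.p. (vehicle 30% v/v PEG 400 in water). Pin-prick to midplantar ipsilateral left hindpaw; withdrawal duration, mean of three responses; ≥2 s defined abnormal. Mean ± SEM; one-way ANOVA with Bonferroni versus predrug.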

Rattus norvegicus [5] = assay: Antihyperalgesic effects in Sprague-Dawley rat CCI model assessed as duration of paw withdrawal at 100 mg/kg, ip after 0.5 hr; format: functional; conditions: route intraperitoneal
Mus musculus [6] = assay: Analgesic activity in Swiss Albino mouse assessed as number of acetic acid-induced writhing per 30 min after 100 mg/kg, ip; format: functional; conditions: route intraperitoneal
Method in brief: (§4)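 Mice in groups of six dosed i.p. at 100 mg/kg, controls receiving 30% v/v PEG 400 in water. Writhing induced by i.p. 0.1 mL of 3% v/v acetic acid 1 h after drug. Writhes (abdominal stretch with at least one hind limb extended) counted over 30 min; % inhibition calculated. Mean ± SEM, Student's t test.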

Rattus norvegicus [7] = assay: Anti-cold allodynia effect in Sprague-Dawley rat SNL model assessed as duration of paw withdrawal 100 mg/kg, ip after 2 hrs; format: functional; conditions: route intraperitoneal
Method in brief: (§5)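 Left L5 spinal nerve ligation under pentobarbital (65 mg/kg i.p.). Allodynic rats dosed i.p. 100 mg/kg, vehicle 30% v/v PEG 400 in water. Acetone (100-200 µL) misted onto midplantar affected paw after 10 min acclimatization; paw withdrawal duration, mean of three samples at least 3 min apart; n = 4 rats.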

Mus musculus [8] = assay: Anticonvulsant activity in Swiss Albino mouse at 300 mg/kg, ip after 4 hrs by scSTY test; format: functional, organism-based; set-up: dose 300 mg/kg; method in brief: as §1
Rattus norvegicus [9] = assay: Anti-dynamic allodynia effect in Sprague-Dawley rat SNL model assessed as latency to paw withdrawal 100 mg/kg, ip after 1 hr; format: functional; conditions: route intraperitoneal
Method in brief: (§6)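 Left L5 spinal nerve ligation rats, tested preoperatively and 9 days postoperatively, then given 100 mg/kg i.p. (vehicle 30% v/v PEG 400 in water). After 10 min acclimatization, plantar surface of affected paw stroked mildly with a cotton-bud; paw lift response recorded. n = 4; retested 0.5-2.5 h post-dose.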

Mus musculus [10] = assay: Neurotoxicity in Swiss Albino mouse at 300 mg/kg, ip after 4 hrs by rotarod test; format: functional, organism-based; set-up: dose 300 mg/kg; method in brief: as §2
Mus musculus [11] = assay: Anticonvulsant activity in Swiss Albino mouse at 300 mg/kg, ip after 0.5 hr by MES test; format: functional, organism-based; set-up: dose 300 mg/kg; method in brief: as §1
Rattus norvegicus [12] = assay: Antihyperalgesic effects in Sprague-Dawley rat CCI model assessed as duration of paw withdrawal at 100 mg/kg, ip after 1 hr; format: functional; conditions: route intraperitoneal
Rattus norvegicus [13] = assay: Antihyperalgesic effects in Sprague-Dawley rat SNL model assessed as duration of paw withdrawal at 100 mg/kg, ip after 2.5 hrs, ip; format: functional; conditions: route intraperitoneal; method in brief: as §3
Mus musculus [14] = assay: Anticonvulsant activity in Swiss Albino mouse at 300 mg/kg, ip after 4 hrs by MES test; format: functional, organism-based; set-up: dose 300 mg/kg; method in brief: as §1
Mus musculus [15] = assay: Analgesic activity in Swiss Albino mouse assessed as inhibition of acetic acid-induced writhing responses at 100 mg/kg, ip; format: functional; conditions: route intraperitoneal; method in brief: as §4
Rattus norvegicus [16] = assay: Antihyperalgesic effects in Sprague-Dawley rat CCI model assessed as duration of paw withdrawal at 100 mg/kg, ip after 2 hrs; format: functional; conditions: route intraperitoneal
Rattus norvegicus [17] = assay: Anti-dynamic allodynia effect in Sprague-Dawley rat SNL model assessed as latency to paw withdrawal 100 mg/kg, ip after 0.5 hr; format: functional; conditions: route intraperitoneal; method in brief: as §6
Rattus norvegicus [18] = assay: Antihyperalgesic effects in Sprague-Dawley rat SNL model assessed as duration of paw withdrawal at 100 mg/kg, ip after 0.5 hr, ip; format: functional; conditions: route intraperitoneal; method in brief: as §3
Rattus norvegicus [19] = assay: Antihyperalgesic effects in Sprague-Dawley rat CCI model assessed as duration of paw withdrawal at 100 mg/kg, ip after 2.5 hrs; format: functional; conditions: route intraperitoneal
Rattus norvegicus [20] = assay: Antihyperalgesic effects in Sprague-Dawley rat SNL model assessed as duration of paw withdrawal at 100 mg/kg, ip after 1.5 hrs, ip; format: functional; conditions: route intraperitoneal; method in brief: as §3
Rattus norvegicus [21] = assay: Anti-cold allodynia effect in Sprague-Dawley rat SNL model assessed as duration of paw withdrawal 100 mg/kg, ip after 1.5 hrs; format: functional; conditions: route intraperitoneal; method in brief: as §5
Mus musculus [22] = assay: Anticonvulsant activity in Swiss Albino mouse at 300 mg/kg, ip after 0.5 hr by scSTY test; format: functional, organism-based; set-up: dose 300 mg/kg; method in brief: as §1
Mus musculus [23] = assay: Anticonvulsant activity in Swiss Albino mouse at 300 mg/kg, ip after 4 hrs by scPIC test; format: functional, organism-based; set-up: dose 300 mg/kg; method in brief: as §1
Mus musculus [24] = assay: Anticonvulsant activity in Swiss Albino mouse at 300 mg/kg, ip after 0.5 hr by scPIC test; format: functional, organism-based; set-up: dose 300 mg/kg; method in brief: as §1
Rattus norvegicus [25] = assay: Anti-dynamic allodynia effect in Sprague-Dawley rat SNL model assessed as latency to paw withdrawal 100 mg/kg, ip after 2 hrs; format: functional; conditions: route intraperitoneal; method in brief: as §6
Rattus norvegicus [26] = assay: Anti-dynamic allodynia effect in Sprague-Dawley rat SNL model assessed as latency to paw withdrawal 100 mg/kg, ip after 1.5 hrs; format: functional; conditions: route intraperitoneal; method in brief: as §6
Rattus norvegicus [27] = assay: Anti-dynamic allodynia effect in Sprague-Dawley rat SNL model assessed as latency to paw withdrawal 100 mg/kg, ip after 2.5 hrs; format: functional; conditions: route intraperitoneal; method in brief: as §6
Rattus norvegicus [28] = assay: Anti-cold allodynia effect in Sprague-Dawley rat SNL model assessed as duration of paw withdrawal 100 mg/kg, ip after 2.5 hrs; format: functional; conditions: route intraperitoneal; method in brief: as §5
Rattus norvegicus [29] = assay: Anti-cold allodynia effect in Sprague-Dawley rat SNL model assessed as duration of paw withdrawal 100 mg/kg, ip after 1 hrs; format: functional; conditions: route intraperitoneal; method in brief: as §5
Rattus norvegicus [30] = assay: Antihyperalgesic effects in Sprague-Dawley rat SNL model assessed as duration of paw withdrawal at 100 mg/kg, ip after 1 hr, ip; format: functional; conditions: route intraperitoneal; method in brief: as §3
Rattus norvegicus [31] = assay: Anti-cold allodynia effect in Sprague-Dawley rat SNL model assessed as duration of paw withdrawal 100 mg/kg, ip after 0.5 hr; format: functional; conditions: route intraperitoneal; method in brief: as §5

Compound: O=C(O)CCCNC(=O)NN=C1CCCC1
- Activity (Rattus norvegicus [1]): 17.7 s
- Activity (Mus musculus [2]): inactive
- Activity (Mus musculus [3]): Active
- Activity (Rattus norvegicus [4]): 9.6 s
- Activity (Rattus norvegicus [5]): 32.1 s
- Activity (Mus musculus [6]): 18
- Activity (Rattus norvegicus [7]): 11 s
- Activity (Mus musculus [8]): inactive
- Activity (Rattus norvegicus [9]): 6.6 s
- Activity (Mus musculus [10]): Active
- Activity (Mus musculus [11]): inactive
- Activity (Rattus norvegicus [12]): 30.7 s
- Activity (Rattus norvegicus [13]): 8.6 s
- Activity (Mus musculus [14]): Active
- inhibition in vivo at 100 mg/kg (Mus musculus [15]): 90%
- Activity (Rattus norvegicus [16]): 22.8 s
- Activity (Rattus norvegicus [17]): 5.7 s
- Activity (Rattus norvegicus [18]): 5.3 s
- Activity (Rattus norvegicus [19]): 25.3 s
- Activity (Rattus norvegicus [20]): 5.1 s
- Activity (Rattus norvegicus [21]): 10.9 s
- Activity (Mus musculus [22]): inactive
- Activity (Mus musculus [23]): inactive
- Activity (Mus musculus [24]): inactive
- Activity (Rattus norvegicus [25]): 10.3 s
- Activity (Rattus norvegicus [26]): 7.8 s
- Activity (Rattus norvegicus [27]): 10.92 s
- Activity (Rattus norvegicus [28]): 1.9 s
- Activity (Rattus norvegicus [29]): 11.2 s
- Activity (Rattus norvegicus [30]): 9.9 s
- Activity (Rattus norvegicus [31]): 12 s
